PRMT1 FP inh: blocks human protein arginine methyltransferase 1 | Q99873 | recombinant PRMT1, activity-based probe fluorescence polarization | inhibition, % at 2.79 µM | actives 1.3% (n = 370,000);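 active = inhibition above about 21% made by adding two undisclosed values, limit read from the data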
rCAG binder: r(CAG) repeat RNA binding; TO-PRO-1 dye displacement fluorescence; actives 1.3% (n = 370,000); inhibition, % at 3 µM;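 active = inhibition above the plate cutoff, the mean of all test compounds on that plate plus 3 SD, cut at about 35% in these data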;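 note: 0% = DMSO alone and 100% = 100 µM mitoxantrone as full dye displacement; higher means more dye released from RNA so lower well fluorescence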
ABHD4 inh: inhibits mouse alpha/beta hydrolase domain 4 | actives 0.54% (n = 370,000) | Q8VD66 | inhibition, % at 8.92 µM | purified mABHD4, FP-Rh probe fluorescence polarization;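 active = inhibition exceeding the mean over every tested compound plus 3 SD, cut at about 30% in these data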;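 note: 0% = plate median of compound wells and 100% = S159A mutant with DMSO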
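Test system: mABHD4 protein | Buffer or medium: HEPES pH 7.0 buffer, 150 mM NaCl, 0.01% Pluronic F-127 | Probe or stimulus: FP-Rh fluorescent activity-based probe, added after compound pre-incubation | Timing: Pre-incubation 45 min, probe exposure 60 min, at 25 °C | Technique: Fluorescence polarization, excitation 525 nm, emission 598 nm, BODIPY TMR filters | Repeats: Single well per compound (singlicate)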
SIAE inh: inhibitors of human sialic acid acetylesterase SIAE; SIAE FP-Rh probe binding, fluorescence polarization; inhibition, % at 9.66 µM; actives 0.69% (n = 370,000);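 active = inhibition above a cutoff: mean of compounds within the control limits plus 3 SD of those, cut at about 17% in these data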;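 note: 0% = plate median of compound wells and 100% = probe without SIAE protein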
Target sequence (Q9HAT2 whole entry, looked up): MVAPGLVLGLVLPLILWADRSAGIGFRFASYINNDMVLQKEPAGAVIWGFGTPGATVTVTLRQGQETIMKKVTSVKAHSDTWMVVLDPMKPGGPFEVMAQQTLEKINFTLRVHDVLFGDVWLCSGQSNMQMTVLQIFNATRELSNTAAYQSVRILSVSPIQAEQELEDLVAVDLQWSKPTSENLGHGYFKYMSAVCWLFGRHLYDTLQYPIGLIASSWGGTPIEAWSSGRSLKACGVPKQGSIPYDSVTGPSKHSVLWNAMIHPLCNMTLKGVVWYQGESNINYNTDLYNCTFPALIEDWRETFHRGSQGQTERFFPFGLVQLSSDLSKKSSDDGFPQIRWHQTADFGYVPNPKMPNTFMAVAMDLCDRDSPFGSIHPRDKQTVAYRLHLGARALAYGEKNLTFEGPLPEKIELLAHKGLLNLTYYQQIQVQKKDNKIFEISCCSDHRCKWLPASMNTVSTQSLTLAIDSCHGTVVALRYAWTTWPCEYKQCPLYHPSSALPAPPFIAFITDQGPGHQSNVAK
HTRA1 inhibitor: inhibitors of human serine peptidase HTRA1 | recombinant HTRA1, FP-rhodamine activity-based probe, fluorescence polarization | inhibition, % at 5.96 µM | actives 0.5% (n = 340,000) | Q92743; in the data active = inhibition above about 36%;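 note: 0% = enzyme with DMSO and 100% = wells lacking enzyme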
The depositor's hits bear a star; x = no result given. In the library only some 3.3% were active in any assay of this set; here they are far more common.

SMILES	PRMT1 FP inh	rCAG binder	ABHD4 inh	SIAE inh	HTRA1 inhibitor
C[C@@H]1ON(C)[C@H]2C[C@H]3c4[nH]c5c(-c6cccc(Cl)c6)cccc5c4CCN3C(=O)[C@@H]12	2.0	13.0	1.0	6.7	x
Cc1sc(NC(=O)c2ccc(OCC(C)C)cc2)c(C(N)=O)c1-c1ccc(Cl)cc1Cl	1.6	5.4	1.5	-3.8	0.8
CCc1nnc(NS(=O)(=O)c2ccc(NC(=S)NC(=O)c3ccncc3)cc2)s1	2.4	18.7	-17.4	-9.0	-1.6
CCCN1C(=O)c2[nH]nc(-c3ccccc3)c2C1c1ccc(C)cc1 (stereo unspecified)	0.4	0.1	-29.3	-8.3	x
Cc1ccc(Cc2c(-c3ccc(C)cc3)nc3ccc(Cl)cn23)cc1	1.5	6.9	-10.2	-11.2	-51.0
COc1cccc(Nc2ccc(N3CCCCC3)cc2)c1OC	24.1*	-1.5	20.9	8.3	17.4
Brc1cc2c(cc1CN1CCc3ccccc3C1)OCO2	-1.9	-6.5	-1.9	6.4	-6.7
CCCCOc1ccc(-c2nc(=S)[nH][nH]2)cc1	22.2*	5.9	2.7	-9.0	-5.0
CCOC(=O)c1ccc(NC(=O)C(C)N2C(=O)c3ccccc3C2=O)cc1 (stereo unspecified)	0.5	1.3	-13.8	8.8	1.0
COc1ccc(S[C@]2(C(=O)N3CCN(c4ncccn4)CC3)CC(=O)N(S(=O)(=O)c3ccc(F)cc3)[C@@H]2c2ccc(OC)cc2)cc1	6.3	12.1	-7.4	-4.2	x
NNC(=O)C1C(O)CCC2CN3CCc4c([nH]c5ccccc45)C3CC21 (stereo unspecified)	22.0*	2.0	2.5	2.6	4.0
CCN(C(=O)COc1cc(=O)n(CC)c2ccccc12)c1cc(Cl)ccc1OC	2.8	-1.0	0.8	21.7*	-2.3
COC(=O)C1=C(C)N(Cc2cccc(C(F)(F)F)c2)C(=NCc2ccc(C(F)(F)F)cc2)NC1c1ccccc1C(F)(F)F (stereo unspecified)	-2.4	2.5	1.0	-6.7	x
O=C(Nc1cccc(-c2csc(Nc3ccc(Cl)cc3)n2)c1)c1ccccc1	4.0	24.5	-16.7	-6.1	-4.6
COc1ccc([C@@H]2CC=C(C(=O)O)[C@H](c3cccc(Cl)c3)N2S(=O)(=O)c2ccccc2C)cc1	4.9	73.9*	-9.3	-5.5	-22.2
CCC(C)(C)n1nnnc1C(c1cc2cc(C)ccc2[nH]c1=O)N1CCCC1 (stereo unspecified)	22.4*	10.3	8.7	5.5	-6.9
Cc1sc2nc(-c3cccnc3)[nH]c(=O)c2c1-c1ccccc1	22.8*	3.0	-7.2	-6.8	-7.3
CCCCNC(=O)CS(=O)Cc1nc(-c2cccs2)oc1C (stereo unspecified)	3.0	7.1	-2.2	5.3	3.2
CCOC(=O)N1CCN(C(=O)C2CCN(C(=O)c3ccccc3C)CC2)CC1	91.0*	21.3	-22.3	-23.2	-49.0
CC(C)(C)N1C(=O)Cc2c1nc(N)c1c(N)nc(N3CCCCC3CO)c(C#N)c21 (stereo unspecified)	x	x	x	x	55.5*
O=C1CC(SCCc2nc3ccccc3[nH]2)C(=O)N1c1ccc(F)cc1 (stereo unspecified)	18.8	6.9	-1.8	-1.5	2.1
Cc1cccc(NC(=S)NNC(=O)c2cccc([N+](=O)[O-])c2)c1	-1.1	19.4	6.9	5.7	2.0
Cc1nn(-c2ccccc2)c2sc(C(=O)NC3CCCCCC3)cc12	-0.3	10.9	-3.1	-6.8	x
CC(=O)Oc1ccc2c(c1)Oc1cc(OC(C)=O)ccc1C21OC(=O)c2ccccc21	x	x	x	x	123.9*
Cc1oc(C)c2c(=O)ccc3c(c12)OC(N)=C(C#N)C3c1ccccc1 (stereo unspecified)	22.2*	18.9	14.9	6.4	24.0
SMILES	PRMT1 FP inh	rCAG binder	ABHD4 inh	SIAE inh	HTRA1 inhibitor
CCOC(=O)c1ccc(-n2[nH]c(-c3ccccc3)cc2=O)cc1	0.3	49.1*	0.6	8.4	-11.1
CCCC(=O)Nc1sc(Cc2ccccc2)c(C)c1C(N)=O	23.2*	2.9	-5.5	2.7	-1.6
Cc1nnc(NC(=O)c2sc3nc(-c4cccs4)cc(C(F)(F)F)c3c2N)s1	0.4	42.1*	8.8	-18.5	-1.7
COc1cc2c(cc1OC)[C@@H](NC(=O)c1ccncc1)[C@H](C)[C@H]2c1ccccc1	1.4	3.4	0.6	0.7	x
S=c1[nH]nc(Cc2ccc(Br)cc2)n1/N=C/c1ccc(Cl)cc1	22.1*	26.4	-1.1	3.2	-16.3
O=S(=O)(Cc1ccccc1)Nc1ccc(F)cc1	-1.4	1.6	0.9	-1.3	-1.0
Oc1ccc(-c2cnns2)c(O)c1	23.9*	5.4	16.4	6.8	3.5
COc1ccccc1-c1nnc2n1N=C(c1ccc(O)c(O)c1)CS2	x	x	x	x	43.2*
CCc1ccccc1SCc1noc(C(=O)NCC2CCCO2)c1C(=O)O (stereo unspecified)	1.8	19.0	-1.1	-6.0	-0.1
CCOc1ccc(-c2cccc(NS(=O)(=O)c3cc([N+](=O)[O-])ccc3Cl)c2)nn1	-1.6	39.6*	-0.4	-1.7	-8.8
CC(=O)c1csc(-c2cccc(-c3nc4ccc(Cl)cn4c3NC3CCCCC3)c2)c1	-0.1	3.1	4.2	5.6	-5.0
Cc1cc(C(=O)NCc2ccc3c(c2)OCO3)c(C)o1	0.1	-0.4	0.6	-10.0	-1.8
O=C(NCc1cccnc1)c1cc(C2CCCCN2C(=O)c2cccs2)on1 (stereo unspecified)	-0.2	0.7	-2.1	-3.1	x
O=C1CCCC(=O)N1c1ccc(O)cc1	-3.3	-0.5	5.0	1.9	-0.4
CCOc1ccc(-c2cc3nc(C4CCN(C(=O)OC(C)(C)C)CC4)c(C(=O)O)cn3n2)cc1	1.0	69.6*	-67.0	-22.2	-50.6
Cn1c(=O)oc2cc(S(=O)(=O)N3CCC(C(=O)N4CCN(c5ccccc5)CC4)CC3)ccc21	-1.6	1.9	-6.0	11.8	-2.6
CCOC(=O)C1=C(C)c2ccccc2N(C(=O)OC)C1(C)C(=O)OCC (stereo unspecified)	23.6*	-1.4	9.2	4.6	2.1
CCC[C@@H](CN1CCC[C@H]1CN1C(N)=NC[C@@H]1Cc1ccccc1)N1C[C@@H](Cc2ccccc2)N(CCc2ccc(Cl)c(Cl)c2)C1=N	1.0	15.2	33.6*	11.3	-5.3
Cc1noc(C)c1CC(=O)Nc1ccc2c(c1)OCO2	1.5	7.5	5.8	6.0	3.3
CC(C)CCNC(=O)C12CN(Cc3ccccc3)CC1C(c1ccc([N+](=O)[O-])cc1)=NO2 (stereo unspecified)	21.8*	13.6	-9.3	5.3	-14.4
COc1ccc(C2CC(=O)C(c3cccc(Cl)c3)=CN2Cc2ccccc2)cc1 (stereo unspecified)	-7.0	4.3	-17.6	-2.3	x
Cc1ccc(NC(=O)CN2C(=O)N/C(=C/c3cccn3-c3ccc(C(=O)O)cc3)C2=O)cc1	30.1*	55.7*	3.1	0.7	-3.8
O=c1[nH]c(=O)c2[nH]c(=S)[nH]c2[nH]1	80.4*	5.5	14.8	5.4	11.1
COc1cc(CNc2ccc(N3CCOCC3)cc2)cc(Br)c1OC	6.0	3.6	12.7	12.4	28.3
CCN=C1NC(c2ccccc2C(F)(F)F)C(C(=O)OC)=C(C)N1Cc1ccc(C(F)(F)F)cc1 (stereo unspecified)	0.5	3.9	1.2	-3.5	x
